Compounds with a hit are over-represented: about 2.4% of the library has one in this group of screens.
MT stabilize HCS: microtubule stabilizers in HeLa cells, primary screen, imaging, high-content imaging; HeLa tubulin immunostaining HCS, 24 h; share of cells brighter than vehicle mean+2SD; % tubulin-high responders, % at 10 µM; 200,000 compounds, 0.83% hits; AID 2205, 2009;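 active means plate Z-score above 3 for both tubulin-high and condensed-nucleus cell shares, with cell loss under 80%, at 10 µM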;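 further: anti alpha tubulin signal scored within the nucleus-defined area of each cell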
EP2 mod: EP2 receptor modulators, cAMP readout, primary screen, cell-based, HTRF cAMP, PGE2 stimulation; 260,000 compounds, 0.83% hits; induction, % at 25 µM; Prostaglandin E2 receptor EP2 subtype (Homo sapiens), P43116; EP2-expressing cells, cAMP HTRF FRET, PGE2 co-stimulation;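 active means compounds whose cAMP rise, as percent of the full-agonist control response, exceeds 60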;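 further: rat C6 glioma line stably carrying human EP2 under a CMV promoter; the protocol text gives 20 µM as final concentration; 100% = response of wells given 1 µM PGE2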
Target sequence (P43116 whole entry, looked up): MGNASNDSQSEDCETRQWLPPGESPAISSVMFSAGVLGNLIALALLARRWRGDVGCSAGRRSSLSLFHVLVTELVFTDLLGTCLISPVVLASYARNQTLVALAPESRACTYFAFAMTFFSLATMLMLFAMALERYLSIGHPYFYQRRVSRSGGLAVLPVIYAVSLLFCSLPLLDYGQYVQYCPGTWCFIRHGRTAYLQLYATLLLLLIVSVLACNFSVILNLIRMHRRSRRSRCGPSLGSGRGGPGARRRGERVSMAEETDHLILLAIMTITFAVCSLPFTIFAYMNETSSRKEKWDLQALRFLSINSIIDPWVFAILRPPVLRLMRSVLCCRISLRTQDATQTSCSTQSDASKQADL
PGE2 EP2 inh: human EP2 receptor antagonists, primary screen, TR-FRET cAMP, C6 glioma cells. Prostaglandin E2 receptor EP2 subtype (Homo sapiens), P43116. C6 glioma cells expressing human EP2; cells stimulated with saturating PGE2. inhibition, % at 25 µM. 260,000 compounds, 0.52% hits. AID 1422, 2008;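 active means percent inhibition above 40 after rounding to a whole number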;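 further: rat C6 glioma host cells with rolipram phosphodiesterase inhibitor present; the protocol text gives 20 µM as final concentration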
bCat nuc transl: modulators of beta-catenin nuclear translocation, primary screen, imaging, HeLa cells, immunofluorescence, high-content; nuclear translocation activity, % at 5 µM; 190,000 compounds, 0.3% hits; AID 1665, 2009;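 active means nuclear translocation activity above 50% at 5 µM, with a well cell count of 50 or more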;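 further: per-cell ratio of nuclear to cytoplasmic median beta-catenin stain intensity; plate controls were DMSO negative control for no effect and GSK-3 inhibitor IX positive control for full effect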
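System: HeLa cells, endogenous beta-catenin; compound dosing: 5 µM primary single dose, 0.1% DMSO, 0.02–20 µM confirmation series; incubation: 24 h compound exposure at 37°C, 5% CO2; signal: beta-catenin immunofluorescence imaging with DAPI; evaluation: % activation, nuclear-to-cytoplasmic median beta-catenin signal ratio per cell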
HMGR II inh: inhibitors of E. faecalis class II HMGR, primary screen, biochemical, Enterococcus faecalis; HMG-CoA reductase (Enterococcus faecalis, mvaE); purified E. faecalis HMGR, NADPH absorbance 340 nm kinetic; inhibition, % at 10 µM; 190,000 compounds, 0.41% hits; AID 1066, 2008;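 active means inhibition above a set limit, the median over all tested compounds plus 3 SD, cut at about 9.5% in these data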;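 further: enzyme runs in reverse so mevalonate oxidation gives rising NADPH absorbance; 0% = complete reaction with DMSO and 100% = background rate lacking mevalonate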
TbHK1 inh: Trypanosoma brucei hexokinase 1 inhibitors, primary screen, biochemical, G6PDH-coupled NADH absorbance, MLSCN library. hexokinase 1 [Trypanosoma brucei]. recombinant TbHK1, G6PDH-coupled NADH A340. inhibition, % at 10 µM. 220,000 compounds, 0.11% hits;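 active means inhibition of 50% or more in the single-dose primary screen; inactive means inhibition below 50%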
The depositor's hits bear a star; x = not tested or not shown.

SMILES | MT stabilize HCS | EP2 mod | PGE2 EP2 inh | bCat nuc transl | HMGR II inh | TbHK1 inh
CC(C)(C)c1nc2ccccc2c2nn(CC(=O)N3CCOCC3)c(=O)n12 | x | -28 | 3 | x | x | x
c1cc2c(cc1Nc1nc(-c3ccc4c(c3)OCO4)cs1)OCCO2 | 3 | 29 | 2 | 1 | -2 | -18
Cc1nnc(NC(=O)Cn2nnc3ccccc32)s1 | x | 22 | 10 | x | x | x
CCCn1c(O)c(N=NC(=O)c2ccco2)c2ccccc21 | 7 | 5 | 8 | x | -4 | -3
COc1ccccc1-n1cnc2cc(NCc3ccco3)ccc21 | 32* | -14 | 3 | 131* | -9 | 1
Fc1c(F)c(C(F)(F)F)c(F)c(F)c1N/N=C\c1cccs1 | 2 | -47 | 124* | -1 | -8 | -8
CCOC(=O)CSC1=C(C#N)C(c2ccc3c(c2)OCO3)CC(=O)N1 (stereo not given) | 49* | 11 | 9 | -1 | -3 | -3
O=C(Nc1ccccc1)c1nn(-c2ccccc2)c(=O)cc1C(F)(F)F | 16* | 8 | 15 | 1 | -2 | -1
O=C(NCc1ccc2c(c1)OCO2)c1cc([N+](=O)[O-])ccc1N1CCCCC1 | 16* | 31 | 5 | 107* | -7 | -2
C=CCn1c(=NC(=O)c2ccco2)sc2cc(C(=O)OCC)ccc21 | 6 | 33 | 41* | -2 | -8 | -39
CSc1nc(-c2ccccc2)cn1-c1ccc(NC(C)=O)cc1 | 2 | -31 | 12 | 0 | 9.8* | 2
CCC(C)NC(=O)C1CCN(C(=O)Nc2ccc(Cl)cc2)CC1 (stereo not given) | x | -22 | 5 | x | x | x
COc1ccc(C2C(C#N)=C(N)Oc3cc(O)ccc32)cc1OC (stereo not given) | 7 | -7 | 12 | -2 | 0 | 8
COC1=CC(=O)C(O)=C(CCCCCCC/C=C/CCCCCCCC2=C(O)C(=O)C=C(OC)C2=O)C1=O | x | x | 54* | x | x | x
O=C1c2cccc3c([N+](=O)[O-])ccc(c23)C(=O)N1c1nccs1 | 3 | -26 | 55* | 9 | -3 | -14
COc1ccccc1N1CCN(c2ccc([N+](=O)[O-])cc2Cl)CC1 | 21* | 2 | 9 | 3 | -2 | -13
COc1ccc(-n2nnnc2SCC(=O)N2CCCCCC2)cc1 | x | -15 | 12 | x | x | x
CCCC(c1nnnn1C1CCCCC1)N(Cc1ccco1)Cc1cc2c(C)cc(C)cc2[nH]c1=O (stereo not given) | x | 69* | 20 | x | x | x
Cc1cc2c(cc(C(=O)OCC(=O)NCc3ccco3)n2C)s1 | 51* | -27 | 14 | 44 | -4 | -2
COc1ccc2c(c1)cc(C)c1nn(CC(N)=O)c(=O)n12 | x | 84* | 14 | x | x | x
COc1ccc(-n2c(-c3ccccc3)nc(=S)c3c2CCCC3)cc1 | 4 | 40 | x | -1 | 3 | -48
COc1ccccc1-c1nnc(SCC#N)n1C | x | 30 | 10 | x | x | x
COc1cc(N=c2ssnc2Cl)cc(OC)c1 | 3 | -6 | 95* | x | 3 | 17
O=C(Nc1nc(-c2ccccc2)cs1)NC1CCCCC1 | 2 | 9 | 11 | 0 | 11* | 0
COc1ccc(C2C3=C(CCCC3=O)Nc3ccc4ncccc4c32)cc1OC (stereo not given) | 1 | -7 | 7 | -1 | -4 | -5
SMILES | MT stabilize HCS | EP2 mod | PGE2 EP2 inh | bCat nuc transl | HMGR II inh | TbHK1 inh
CCc1nn(CC(=O)C(C)(C)C)c(=O)c2cc3sccc3n12 | x | -1 | x | x | x | x
Cc1ccc(S(=O)(=O)N2c3cc(C)ccc3OCC2C(C)(C)C)cc1 (stereo not given) | 21 | 62* | 15 | -6 | -4 | 5
C/C=C/CSc1nc2c(c(=O)[nH]c(=O)n2C)n1Cc1cccc(C)c1 | x | 44 | 7 | x | x | x
CCOC(=O)CSc1nc2ccc(Nc3nc(N4CCOCC4)nc(N4CCOCC4)n3)cc2s1 | 4 | -34 | 72* | 0 | -8 | -15
O=C(Nc1nc2ccc(S(=O)(=O)N3CCCCC3)cc2s1)C1CCCO1 (stereo not given) | 6 | -22 | 14 | -1 | 0 | 0
CCN(CC)C(=O)Oc1ccc(Cl)c2ccccc12 | 4 | -3 | 13 | 5 | -2 | 7

From PubChem
